Data as given in ChEMBL document CHEMBL4177755, “Combating Drug-Resistant Fungi with Novel Imperfectly Amphipathic Palindromic Peptides” (J Med Chem, 2018).

Assays:
[1] = tested on: Escherichia coli; experiment: Bactericidal activity against Escherichia coli 1005; format: functional; settings: read-out: MBC99.9
Method in brief: (§1)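 Wells from the 24 h, 37 °C MHB microdilution plates (bacteria at a final (0.5−1) × 10^5 CFU/mL; peptide diluted in 0.2% BSA) were plated on agar and incubated overnight. MBC is the lowest concentration killing >99.9% of cells. Each test was reproduced at least 3 times.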

[2] = tested on: Escherichia coli; experiment: Antibacterial activity against Escherichia coli ATCC 25922 after 18 hrs in presence of ZnCl2 by broth dilution method; format: functional; settings: ATCC 25922, 18 h
[3] = tested on: Candida albicans; experiment: Antifungal activity against Candida albicans cgmcc 2.2086 in presence of KCl by broth dilution method; format: functional
[4] = tested on: Candida albicans; experiment: Fungicidal activity against Candida albicans SP3903 after 96 hrs; format: functional; settings: SP3903, 96 h, read-out: MFC99.9
Method in brief: (§2)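 After the 48 h, 28 °C broth microdilution in MOPS-buffered RPMI 1640 (inoculum (0.5−1) × 10^3 CFU/mL), 50 μL from each well was plated on YM agar for a further 48 h at 28 °C. MFC is the lowest concentration killing at least 99.9% of cells. Triplicate, three biological replicates.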

[5] = tested on: Candida albicans; experiment: Fungicidal activity against Candida albicans 14936 after 96 hrs; format: functional; settings: Candida albicans, 14936, 96 h; read-out: MFC99.9; method in brief: as §2
[6] = tested on: Staphylococcus aureus; experiment: Antibacterial activity against methicillin-resistant Staphylococcus aureus ATCC 4330 after 24 hrs; format: functional; settings: ATCC 4330, 24 h
Method in brief: (§3)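 Modified NCCLS broth microdilution. Mid-log bacteria at (0.5−1) × 10^5 CFU/mL in MHB were mixed 1:1 with peptide serially diluted in 0.2% BSA and incubated 24 h at 37 °C. Absorbance was read at 492 nm; MIC is the lowest concentration inhibiting 95% of growth. At least 3 repeats.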

[7] = tested on: Candida albicans; experiment: Antifungal activity against fluconazole-resistant Candida albicans 56214 after 48 hrs by broth microdilution method; format: functional; settings: Candida albicans, 56214, 48 h
Method in brief: (§4)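 Modified CLSI M27-A2 broth microdilution. Yeast at (0.5−1) × 10^3 CFU/mL in MOPS-buffered RPMI 1640 was mixed 1:1 with peptide serially diluted in 0.2% BSA and incubated 48 h at 28 °C. Absorbance was read at 492 nm; MIC is the lowest concentration inhibiting 95% of growth. Triplicate, three biological replicates.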

[8] = tested on: Candida albicans; experiment: Fungicidal activity against fluconazole-resistant Candida albicans 56452 after 96 hrs; format: functional; settings: Candida albicans, 56452, 96 h; read-out: MFC99.9; method in brief: as §2
[9] = tested on: Staphylococcus aureus; experiment: Bactericidal activity against methicillin-resistant Staphylococcus aureus ATCC 4330; format: functional; settings: read-out: MBC99.9
Method in brief: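 Bacteria at (0.5−1) × 10^5 CFU/mL in MHB were exposed to serially diluted peptide (0.2% BSA) for 24 h at 37 °C, then 50 μL aliquots were plated on agar overnight. MBC is the lowest concentration killing >99.9% of cells. At least 3 repeats.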

[10] = tested on: Candida albicans; experiment: Antifungal activity against Candida albicans cgmcc 2.2086 in presence of FeCl3 by broth dilution method; format: functional
[11] = tested on: Escherichia coli; experiment: Antibacterial activity against Escherichia coli ATCC 25922 after 18 hrs in presence of NaCl by broth dilution method; format: functional; settings: ATCC 25922, 18 h
[12] = tested on: Candida tropicalis; experiment: Antifungal activity against Candida tropicalis cgmcc 2.1975 after 48 hrs by broth microdilution method; format: functional; settings: cgmcc 2.1975, 48 h
Method in brief: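 Modified CLSI M27-A2 broth microdilution. Yeast were suspended in MOPS-buffered RPMI 1640 at a final (0.5−1) × 10^3 CFU/mL and mixed 1:1 with peptide serially diluted in 0.2% BSA. Plates were incubated 48 h at 28 °C and read at A492. MIC is the lowest concentration giving 95% inhibition. Run in triplicate with three biological replicates.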

[13] = tested on: Candida albicans; experiment: Antifungal activity against Candida albicans cgmcc 2.2086 in presence of MgCl2 by broth dilution method; format: functional
[14] = tested on: Escherichia coli; experiment: Antibacterial activity against Escherichia coli ATCC 25922 after 18 hrs in presence of NH4Cl by broth dilution method; format: functional; settings: ATCC 25922, 18 h
[15] = tested on: Staphylococcus epidermidis; experiment: Bactericidal activity against Staphylococcus epidermidis ATCC 12228; format: functional; settings: read-out: MBC99.9; method in brief: as §1
[16] = tested on: Staphylococcus aureus; experiment: Bactericidal activity against Staphylococcus aureus ATCC 25923; format: functional; settings: read-out: MBC99.9; method in brief: as §1
[17] = tested on: Candida parapsilosis; experiment: Fungicidal activity against Candida parapsilosis cgmcc 2.3989 after 96 hrs; format: functional; settings: Lodderomyces parapsilosis, cgmcc 2.3989, 96 h; read-out: MFC99.9
Method in brief: (§5)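 Wells from the 48 h, 28 °C RPMI 1640/MOPS microdilution plates were plated on YM agar and incubated a further 48 h at 28 °C. MFC is the lowest concentration killing at least 99.9% of cells. Run in triplicate with three biological replicates.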

[18] = Antibacterial activity against Salmonella pullorum ATCC 7913 after 24 hrs; format: functional, Salmonella enterica subsp. enterica serovar Pullorum; settings: Salmonella enterica, ATCC 7913, 24 h
Method in brief: (§6)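 Broth microdilution. Mid-log bacteria in MHB at a final (0.5−1) × 10^5 CFU/mL were mixed with equal volumes of peptide serially diluted in 0.2% BSA. Plates were incubated 24 h at 37 °C and read at A492. MIC is the lowest concentration inhibiting 95% of growth. Each test was repeated at least 3 times.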

[19] = tested on: Pichia kudriavzevii; experiment: Fungicidal activity against Candida krusei cgmcc 2.1857 after 96 hrs; format: functional; settings: cgmcc 2.1857, 96 h, read-out: MFC99.9; method in brief: as §5
[20] = tested on: Candida albicans; experiment: Antifungal activity against Candida albicans cgmcc 2.2086 in presence of NH4Cl by broth dilution method; format: functional
[21] = tested on: Escherichia coli; experiment: Antibacterial activity against Escherichia coli ATCC 25922 after 18 hrs in presence of FeCl3 by broth dilution method; format: functional; settings: ATCC 25922, 18 h
[22] = tested on: Salmonella typhimurium; experiment: Bactericidal activity against Salmonella typhimurium ATCC 14028; format: functional, Salmonella enterica subsp. enterica serovar Typhimurium; settings: Salmonella enterica, read-out: MBC99.9; method in brief: as §1
[23] = tested on: Escherichia coli; experiment: Antibacterial activity against Escherichia coli ATCC 25922 after 24 hrs; format: functional; settings: ATCC 25922, 24 h; method in brief: as §6
[24] = tested on: Candida albicans; experiment: Antifungal activity against Candida albicans cgmcc 2.2086 in presence of CaCl2 by broth dilution method; format: functional
[25] = tested on: Candida albicans; experiment: Fungicidal activity against Candida albicans SP3902 after 96 hrs; format: functional; settings: SP3902, 96 h, read-out: MFC99.9; method in brief: as §2
[26] = tested on: Escherichia coli; experiment: Bactericidal activity against Escherichia coli ATCC 25922; format: functional; settings: read-out: MBC99.9; method in brief: as §1
[27] = tested on: Candida albicans; experiment: Antifungal activity against Candida albicans cgmcc 2.2086 after 48 hrs by broth microdilution method; format: functional; settings: cgmcc 2.2086, 48 h; method in brief: as §4
[28] = tested on: Staphylococcus epidermidis; experiment: Antibacterial activity against Staphylococcus epidermidis ATCC 12228 after 24 hrs; format: functional; settings: ATCC 12228, 24 h; method in brief: as §6
[29] = tested on: Staphylococcus aureus; experiment: Antibacterial activity against Staphylococcus aureus ATCC 29213 after 24 hrs; format: functional; settings: ATCC 29213, 24 h; method in brief: as §3
[30] = tested on: Candida albicans; experiment: Antifungal activity against Candida albicans isolated from alveolar fluid after 48 hrs by broth microdilution method; format: functional; method in brief: as §4
[31] = tested on: Candida albicans; experiment: Fungicidal activity against Candida albicans 58288 after 96 hrs; format: functional; settings: Candida albicans, 58288, 96 h; read-out: MFC99.9; method in brief: as §2
[32] = tested on: Candida albicans; experiment: Antifungal activity against Candida albicans cgmcc 2.2086 in presence of ZnCl2 by broth dilution method; format: functional
[33] = tested on: Staphylococcus aureus; experiment: Bactericidal activity against Staphylococcus aureus ATCC 29213; format: functional; settings: read-out: MBC99.9; method in brief: as §1
[34] = tested on: Candida albicans; experiment: Antifungal activity against Candida albicans 14936 after 48 hrs by broth microdilution method; format: functional; settings: Candida albicans, 14936, 48 h; method in brief: as §4

| Substance | MBC [1] [µM] | MIC [2] [µM] | MIC [3] [µM] | MFC [4] [µM] | MFC [5] [µM] | MIC95 [6] [µM] | MIC95 [7] [µM] | MFC [8] [µM] | MBC [9] [µM] | MIC [10] [µM] | MIC [11] [µM] | MIC95 [12] [µM] | MIC [13] [µM] | MIC [14] [µM] | MBC [15] [µM] | MBC [16] [µM] | MFC [17] [µM] | MIC95 [18] [µM] | MFC [19] [µM] | MIC [20] [µM] | also measured |
| --- | --- | --- | --- | --- | --- | --- | --- | --- | --- | --- | --- | --- | --- | --- | --- | --- | --- | --- | --- | --- | --- |
| H-RLLRRLRRLLR-NH2 | 4 | 8 | 16 | 4 | 8 | 8 | 8 | 8 | 16 | 8 | 4 | 2 | 32 | 4 | 4 | 16 | 16 | 8 | 8 | 4 | MIC [21]: 16 µM; MBC [22]: 16 µM; MIC95 [23]: 4 µM; MIC [24]: 8 µM; MFC [25]: 8 µM; MBC [26]: 16 µM; MIC95 [27]: 8 µM; MIC95 [28]: 4 µM; MIC95 [29]: 4 µM; MIC95 [30]: 8 µM; MFC [31]: 16 µM; MIC [32]: 8 µM; MBC [33]: 16 µM; MIC95 [34]: 8 µM |
| H-RLRLLLRLR-NH2 | 8 | 8 | 16 | 8 | 4 | 4 | 8 | 8 | 4 | 8 | 4 | 2 | 8 | 4 | 8 | 8 | > 64 | 4 | 8 | 8 | MIC [21]: 4 µM; MBC [22]: 8 µM; MIC95 [23]: 4 µM; MIC [24]: 64 µM; MFC [25]: 8 µM; MBC [26]: 8 µM; MIC95 [27]: 8 µM; MIC95 [28]: 4 µM; MIC95 [29]: 8 µM; MIC95 [30]: 8 µM; MFC [31]: 16 µM; MIC [32]: 8 µM; MBC [33]: 8 µM; MIC95 [34]: 4 µM |
| H-RRFRFFFRFRR-NH2 | 4 | 2 | 16 | 2 | 4 | 4 | 4 | 4 | 8 | 4 | 4 | 1 | 4 | 4 | 4 | 16 | 32 | 2 | 2 | 4 | MIC [21]: 4 µM; MBC [22]: 8 µM; MIC95 [23]: 4 µM; MIC [24]: 16 µM; MFC [25]: 4 µM; MBC [26]: 4 µM; MIC95 [27]: 4 µM; MIC95 [28]: 4 µM; MIC95 [29]: 4 µM; MIC95 [30]: 4 µM; MFC [31]: 8 µM; MIC [32]: 4 µM; MBC [33]: 8 µM; MIC95 [34]: 4 µM |
| H-RRIRIIIRIRR-NH2 | 4 | 4 | 2 | 1 | 2 | 4 | 1 | 1 | 4 | 2 | 4 | 1 | 2 | 4 | 4 | 8 | 8 | 2 | 2 | 2 | MIC [21]: 4 µM; MBC [22]: 4 µM; MIC95 [23]: 4 µM; MIC [24]: 4 µM; MFC [25]: 2 µM; MBC [26]: 4 µM; MIC95 [27]: 2 µM; MIC95 [28]: 4 µM; MIC95 [29]: 4 µM; MIC95 [30]: 2 µM; MFC [31]: 2 µM; MIC [32]: 2 µM; MBC [33]: 8 µM; MIC95 [34]: 2 µM |
